Reference: ChEMBL document CHEMBL4257452, “A mini-library system to investigate non-essential residues of lipid-phosphatidylserine (PS) binding peptide-peptoid hybrid PPS1” (Medchemcomm, 2017)
pIC50: −log10 of the molar value. Activity calls are given as the source filed them. The rule behind the calls is not given here. Starred links: 1 amine or outer side, 2 acyl side, 3 side chain; linkers in the order of their positions; H or OH if unused. Positions of bridges follow the written chain, without caps; N, C: chain ends. Non-standard residues stand in square brackets, D forms with d. Residues, ends and D or L forms follow the SMILES beside them. Chains are numbered I, II in the order given. Gly(N-piperonyl) = O=C(O)CNCc1ccc2c(c1)OCO2; N(4-MeOBn)Gly = COc1ccc(CNCC(=O)O)cc1; X1 = COc1cccc(CN(CC(=O)[*:2])[*:1])c1; N((CH2)3OiPr)Gly = CC(C)OCCCNCC(=O)O; X3 = CC(c1ccccc1)N(CC(=O)[*:2])[*:1]

Assays:
HCC4017 [1] = test: Cytotoxicity against human HCC4017 cells assessed as reduction in cell viability at 20 uM after 24 hrs by MTS assay; assay type: functional, cell-based
Method in brief: (§1)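 HCC4017 cells (RPMI, 5% FBS) and HBEC-3KT normal lung cells (KSFM with recombinant human EGF and bovine pituitary extract) were plated at 10 000 cells/well in triplicate and left to adhere overnight. They were exposed to 1 or 20 μM compound for 24 h. MTS reagent was then added for 2 h and absorbance read at 490 nm. Viability is % of untreated control wells.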

HCC4017 [2] = test: Cytotoxicity against human HCC4017 cells assessed as reduction in cell viability after 24 hrs by MTS assay; assay type: functional, cell-based; settings: HCC4017, 24 h
Method in brief: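 HCC4017 lung cancer cells (RPMI, 5% FBS) were seeded at 10 000 cells/well in triplicate and adhered overnight. Purified compounds were given as a concentration gradient for 24 h. MTS reagent was added for 2 h and absorbance read at 490 nm. IC50 was taken from the viability curves.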

HCC4017 [3] = test: Cytotoxicity against human HCC4017 cells assessed as reduction in cell viability up to 100 uM after 24 hrs by calcein-AM dye based fluorescence assay; assay type: functional; settings: in the assay text read “up to 50 uM” for “up to 100 uM”
Method in brief: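 HCC4017 cells were seeded at 10 000 cells/well in triplicate, adhered overnight, and treated with a graded series of compounds for 24 h. Medium was replaced with PBS containing calcein AM (1 mM as printed) for 15 min at room temperature. Fluorescence emission was read at 520 nm.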

HCC4017 [4] = test: Cytotoxicity against human HCC4017 cells assessed as reduction in cell viability at 1 uM after 24 hrs by MTS assay; assay type: functional, cell-based; method in brief: as §1
[5] = Cytotoxicity against human HBEC3-KT cells assessed as reduction in cell viability at 1 uM after 24 hrs by MTS assay; assay type: cell-based; method in brief: as §1
[6] = Cytotoxicity against human HBEC3-KT cells assessed as reduction in cell viability at 20 uM after 24 hrs by MTS assay; assay type: cell-based; method in brief: as §1

SMILES | Activity (HCC4017 [1]) | pIC50 (HCC4017 [2]) | Activity (HCC4017 [3]) | Activity (HCC4017 [4]) | Activity [5] | Activity [6]
COc1ccc(CN(CC(=O)N(CC(=O)NC(CCCCN)C(=O)NC(CCCCN)C(=O)NC(CCSC)C(=O)NCCCCC(NC(=O)C(CCSC)NC(=O)C(CCCCN)NC(=O)C(CCCCN)NC(=O)CN(Cc2cccc(OC)c2)C(=O)CN(Cc2ccc(OC)cc2)C(=O)CN(C(=O)CN(Cc2ccc3c(c2)OCO3)C(=O)CNC(C)c2ccccc2)C(C)c2ccccc2)C(N)=O)Cc2cccc(OC)c2)C(=O)CN(C(=O)CN(Cc2ccc3c(c2)OCO3)C(=O)CNC(C)c2ccccc2)C(C)c2ccccc2)cc1 (centres undefined) (I: H-[X3][Gly(N-piperonyl)][X3][N(4-MeOBn)Gly][X1]KKMK-NH2 / II: H-[X3][Gly(N-piperonyl)][X3][N(4-MeOBn)Gly][X1]KKM; amide I:9-II:C; configuration not given here) | Active | 5.00 to 5.15 | Active | inactive | Non-Toxic | Non-Toxic
COc1ccc(CN(CC(=O)N(CCCOC(C)C)CC(=O)NC(CCCCN)C(=O)NC(CCCCN)C(=O)NC(CCSC)C(=O)NCCCCC(NC(=O)C(CCSC)NC(=O)C(CCCCN)NC(=O)C(CCCCN)NC(=O)CN(CCCOC(C)C)C(=O)CN(Cc2ccc(OC)cc2)C(=O)CN(C(=O)CN(Cc2ccc3c(c2)OCO3)C(=O)CNC(C)c2ccccc2)C(C)c2ccccc2)C(N)=O)C(=O)CN(C(=O)CN(Cc2ccc3c(c2)OCO3)C(=O)CNC(C)c2ccccc2)C(C)c2ccccc2)cc1 (centres undefined) (I: H-[X3][Gly(N-piperonyl)][X3][N(4-MeOBn)Gly][N((CH2)3OiPr)Gly]KKMK-NH2 / II: H-[X3][Gly(N-piperonyl)][X3][N(4-MeOBn)Gly][N((CH2)3OiPr)Gly]KKM; amide I:9-II:C; configuration not given here) | Active | 5.00 to 5.15 | Active | inactive | Non-Toxic | Non-Toxic
COc1ccc(CN(CC(=O)NC(C(=O)NC(CCCCN)C(=O)NC(CCCCN)C(=O)NC(CCSC)C(=O)NCCCCC(NC(=O)C(CCSC)NC(=O)C(CCCCN)NC(=O)C(CCCCN)NC(=O)C(NC(=O)CN(Cc2ccc(OC)cc2)C(=O)CN(C(=O)CN(Cc2ccc3c(c2)OCO3)C(=O)CNC(C)c2ccccc2)C(C)c2ccccc2)C(C)O)C(N)=O)C(C)O)C(=O)CN(C(=O)CN(Cc2ccc3c(c2)OCO3)C(=O)CNC(C)c2ccccc2)C(C)c2ccccc2)cc1 (centres undefined) (I: H-[X3][Gly(N-piperonyl)][X3][N(4-MeOBn)Gly]TKKMK-NH2 / II: H-[X3][Gly(N-piperonyl)][X3][N(4-MeOBn)Gly]TKKM; amide I:9-II:C; configuration not given here) | Active | 4.85 |  |  |  | 
COc1ccc(CN(CC(=O)NC(Cc2ccccc2)C(=O)NC(CCCCN)C(=O)NC(CCCCN)C(=O)NC(CCSC)C(=O)NCCCCC(NC(=O)C(CCSC)NC(=O)C(CCCCN)NC(=O)C(CCCCN)NC(=O)C(Cc2ccccc2)NC(=O)CN(Cc2ccc(OC)cc2)C(=O)CN(C(=O)CN(Cc2ccc3c(c2)OCO3)C(=O)CNC(C)c2ccccc2)C(C)c2ccccc2)C(N)=O)C(=O)CN(C(=O)CN(Cc2ccc3c(c2)OCO3)C(=O)CNC(C)c2ccccc2)C(C)c2ccccc2)cc1 (centres undefined) (I: H-[X3][Gly(N-piperonyl)][X3][N(4-MeOBn)Gly]FKKMK-NH2 / II: H-[X3][Gly(N-piperonyl)][X3][N(4-MeOBn)Gly]FKKM; amide I:9-II:C; configuration not given here) | Active | 5.00 to 5.15 |  | inactive | Non-Toxic | Non-Toxic
